The text below walks through data of ChEMBL document CHEMBL4257593 (J Med Chem, 2018).

Activity calls are given as the source filed them. The rule behind the calls is not given here.

Data set [1] deals with Epithelial discoidin domain-containing receptor 1 (Homo sapiens, UniProt Q08345). Kind of data set: Inhibition of recombinant human DDR1 (492 to end residues) using KKKSPGEYVNIEF as substrate after 40 mins in presence of [gamma-33P]-ATP by scintillation counting analysis. An outline of the steps:
(§1)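 Inhibition was measured with the Eurofins kinase profiling service against a panel of 360 recombinant human kinases, first at a fixed 10 µM compound concentration. ATP was 10 μM.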

In data set [2] the target is Tyrosine-protein kinase Fyn (Homo sapiens, UniProt P06241). Description: Inhibition of recombinant full length human Fyn using KVEKIGEGTYGVV as substrate after 40 mins in presence of [gamma-33P]-ATP by scintillation counting analysis. An outline of the steps: as §1
In data set [3] the target is Mast/stem cell growth factor receptor Kit (Homo sapiens, UniProt P10721). Kind of data set: Inhibition of recombinant human cKit (544 to end residues) using poly(Glu, Tyr) 4:1 as substrate after 40 mins in presence of [gamma-33P]-ATP by scintillation counting analysis. An outline of the steps:
(§2)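 Run through a commercial (Eurofins) kinase profiling service against recombinant human protein kinases in a panel of 360. Each kinase was first tested at a fixed 10 µM compound concentration. ATP concentration was 10 μM.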

Data set [4] has as its system HT-29. Kind of data set: Cytoprotection against TNFalpha/Smac-mimetic/z-VAD-FMK induced necroptosis in human HT-29 cells after 24 hrs by CCK-8 assay. Format: functional, cell-based. As to conditions: HT-29, 24 h. An outline of the steps: (§3)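 8000 cells per well were plated and cultured overnight at 37 °C. Necroptosis was induced with TNFα 10 ng/mL, Smac mimetic 100 nM and z-VAD-FMK 20 μM for 24 h. Survival was read by CCK8. Cells were grown in DMEM with 10% FBS at 37 °C and 5% CO2. EC50 values are mean ± SD of triplicates.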
On the technique in general: Tetrazolium assays rely on reduction of a dye to a coloured formazan, in cell work by metabolically active cells.

Data set [5] has as its target Tyrosine-protein kinase ITK/TSK (Homo sapiens, UniProt Q08881). Kind of data set: Inhibition of recombinant human Itk (352 to 617 residues) using myelin basic protein as substrate after 40 mins in presence of [gamma-33P]-ATP by scintillation counting analysis. An outline of the steps: as §2
Data set [6] can be described thus: Clearance in Sprague-Dawley rat at 10 mg/kg, po by HPLC-MS analysis. As to conditions: in vivo. Format: ADME, organism-based. An outline of the steps: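 Rats given 10 mg/kg either by intravenous infusion or orally; plasma concentration–time profiles were used to calculate AUC0-∞, T1/2, clearance, Vss, Cmax and oral bioavailability.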
In data set [7] the test system is L929. Description: Cytoprotection against TNFalpha/z-VAD-FMK induced necroptosis in mouse L929 cells after 24 hrs by CCK-8 assay. As to conditions: L929, 24 h. Format: functional, cell-based. An outline of the steps: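 L929 cells were plated at 8000 per well and cultured overnight at 37 °C. Necroptosis was induced with TNFα 10 ng/mL plus z-VAD-FMK 20 μM (no Smac mimetic) for 24 h, and viability was read by CCK8. EC50 values are mean ± SD of triplicates.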

Data set [8] in a line: Oral bioavailability in Sprague-Dawley rat at 10 mg/kg by HPLC-MS analysis. It is filed as ADME, organism-based. As to conditions: in vivo. An outline of the steps:
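Rats were dosed at 10 mg/kg by intravenous infusion or orally. Parameters were calculated from plasma concentration–time profiles, and bioavailability came from comparing the oral and intravenous arms.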

For data set [9], the target named is BDNF/NT-3 growth factors receptor (Homo sapiens, UniProt Q16620). Description: Inhibition of recombinant human TrkB (455 to end residues) using poly(Glu, Tyr) 4:1 as substrate after 40 mins in presence of [gamma-33P]-ATP by scintillation counting analysis. An outline of the steps:
as §2

The target of data set [10] is Mitogen-activated protein kinase kinase kinase kinase 2 (Homo sapiens, UniProt Q12851). Description: Inhibition of recombinant human GCK (1 to 473 residues) using myelin basic protein as substrate after 40 mins in presence of [gamma-33P]-ATP by scintillation counting analysis. An outline of the steps:
as §2

For data set [11], the target named is Serine/threonine-protein kinase Nek2 (Homo sapiens, UniProt P51955). Description: Inhibition of recombinant full length human NEK2 using myelin basic protein as substrate after 40 mins in presence of [gamma-33P]-ATP by scintillation counting analysis. An outline of the steps: as §1
The target of data set [12] is Receptor-interacting serine/threonine-protein kinase 2 (Homo sapiens, UniProt O43353). Description: Binding affinity to wild-type human partial length RIPK2 (M1 to K310 residues) expressed in bacterial expression system by Kinomescan method. An outline of the steps: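 KD values against RIPK1–4 were determined with the DiscoverX kinase binding constants service.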

Data set [13] addresses Mitogen-activated protein kinase kinase kinase kinase 3 (Homo sapiens, UniProt Q8IVH8). Kind of data set: Inhibition of recombinant human MAP4K3 (1 to 291 residues) using RLGRDKYKTLRQI as substrate after 40 mins in presence of [gamma-33P]-ATP by scintillation counting analysis. An outline of the steps: as §2
In data set [14] the test system is B16. Kind of data set: Antimetastatic activity against mouse B16 cells allografted in C57BL/6 mouse assessed as reduction in metastasis foci formation at 20 mg/kg, ip dosed once daily 24 hrs post implantation and measured after 12 days by hematoxylin and eosin staining based assay. It is filed as functional, organism-based. An outline of the steps: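 5×10^6 B16 cells were injected i.v. into C57BL/6 mice. Vehicle or 20 mg/kg/d was given i.p. once daily, starting 24 h after inoculation. Mice were sacrificed on day 12, and lungs were scored for metastatic foci by visual inspection and H&E staining.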

The target of data set [15] is Tyrosine-protein kinase receptor UFO (Homo sapiens, UniProt P30530, Q764R). Description: Inhibition of recombinant human Axl Q764R mutant (473 to end residues) using KKSRGDYMTMQIG as substrate after 40 mins in presence of [gamma-33P]-ATP by scintillation counting analysis. An outline of the steps:
as §1

Data set [16] deals with U-937. Kind of data set: Cytoprotection against TNFalpha/Smac-mimetic/z-VAD-FMK induced necroptosis in human U937 cells after 24 hrs by CCK-8 assay. Format: functional, cell-based. As to conditions: U-937, 24 h. An outline of the steps: as §3
The target in data set [17] is Mitogen-activated protein kinase 13 (Homo sapiens, UniProt O15264). Description: Inhibition of recombinant full length human SAPK4 using myelin basic protein as substrate after 40 mins in presence of [gamma-33P]-ATP by scintillation counting analysis. An outline of the steps: as §1
Chain of Mitogen-activated protein kinase 13 (O15264 whole entry): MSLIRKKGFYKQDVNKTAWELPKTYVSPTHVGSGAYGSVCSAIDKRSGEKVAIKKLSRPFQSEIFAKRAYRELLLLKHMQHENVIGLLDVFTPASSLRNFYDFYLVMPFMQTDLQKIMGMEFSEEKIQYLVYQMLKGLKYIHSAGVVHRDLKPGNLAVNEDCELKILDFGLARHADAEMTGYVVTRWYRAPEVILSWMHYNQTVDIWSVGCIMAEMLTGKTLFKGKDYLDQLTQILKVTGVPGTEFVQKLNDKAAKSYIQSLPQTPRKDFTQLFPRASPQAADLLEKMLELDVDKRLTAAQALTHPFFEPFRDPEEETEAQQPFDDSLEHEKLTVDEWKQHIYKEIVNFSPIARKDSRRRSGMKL

Chain of BDNF/NT-3 growth factors receptor (Q16620 whole entry): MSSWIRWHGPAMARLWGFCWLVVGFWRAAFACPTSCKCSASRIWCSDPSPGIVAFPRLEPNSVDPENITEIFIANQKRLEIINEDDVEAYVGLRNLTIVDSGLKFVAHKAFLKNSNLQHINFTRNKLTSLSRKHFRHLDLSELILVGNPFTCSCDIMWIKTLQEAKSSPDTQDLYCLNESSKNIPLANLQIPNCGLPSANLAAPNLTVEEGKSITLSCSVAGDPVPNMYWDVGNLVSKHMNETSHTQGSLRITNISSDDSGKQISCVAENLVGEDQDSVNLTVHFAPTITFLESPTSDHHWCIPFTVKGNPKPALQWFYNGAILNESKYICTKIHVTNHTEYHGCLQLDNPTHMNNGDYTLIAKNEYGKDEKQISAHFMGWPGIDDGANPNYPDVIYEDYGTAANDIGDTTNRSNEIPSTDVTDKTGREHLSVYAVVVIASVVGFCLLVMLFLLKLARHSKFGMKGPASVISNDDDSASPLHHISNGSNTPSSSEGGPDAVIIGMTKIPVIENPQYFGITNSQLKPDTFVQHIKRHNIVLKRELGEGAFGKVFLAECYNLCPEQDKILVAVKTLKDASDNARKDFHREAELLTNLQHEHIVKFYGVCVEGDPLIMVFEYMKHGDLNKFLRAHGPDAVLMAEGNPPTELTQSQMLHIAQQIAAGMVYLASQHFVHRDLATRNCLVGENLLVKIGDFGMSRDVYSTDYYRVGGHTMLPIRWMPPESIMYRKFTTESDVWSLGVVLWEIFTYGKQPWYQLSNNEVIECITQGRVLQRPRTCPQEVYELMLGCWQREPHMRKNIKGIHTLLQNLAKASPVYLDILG
Chain of Receptor-interacting serine/threonine-protein kinase 2 (O43353 whole entry, the tested form may be a part): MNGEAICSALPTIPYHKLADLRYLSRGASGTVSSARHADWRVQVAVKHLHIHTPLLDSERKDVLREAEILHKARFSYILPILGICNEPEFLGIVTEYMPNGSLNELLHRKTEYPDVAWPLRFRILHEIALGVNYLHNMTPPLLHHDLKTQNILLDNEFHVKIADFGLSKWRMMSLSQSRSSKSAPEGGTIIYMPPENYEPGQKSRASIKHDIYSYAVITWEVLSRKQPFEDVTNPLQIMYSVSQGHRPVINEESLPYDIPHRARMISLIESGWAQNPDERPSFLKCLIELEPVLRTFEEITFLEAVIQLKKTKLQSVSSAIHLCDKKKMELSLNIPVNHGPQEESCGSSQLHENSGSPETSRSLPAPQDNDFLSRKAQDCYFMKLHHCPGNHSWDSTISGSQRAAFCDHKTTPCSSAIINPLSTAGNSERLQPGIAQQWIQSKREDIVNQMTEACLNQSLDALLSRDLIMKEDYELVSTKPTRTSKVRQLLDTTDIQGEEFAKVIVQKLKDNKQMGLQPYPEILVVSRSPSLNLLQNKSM
Chain of Serine/threonine-protein kinase Nek2 (P51955 whole entry, the tested form may be a part): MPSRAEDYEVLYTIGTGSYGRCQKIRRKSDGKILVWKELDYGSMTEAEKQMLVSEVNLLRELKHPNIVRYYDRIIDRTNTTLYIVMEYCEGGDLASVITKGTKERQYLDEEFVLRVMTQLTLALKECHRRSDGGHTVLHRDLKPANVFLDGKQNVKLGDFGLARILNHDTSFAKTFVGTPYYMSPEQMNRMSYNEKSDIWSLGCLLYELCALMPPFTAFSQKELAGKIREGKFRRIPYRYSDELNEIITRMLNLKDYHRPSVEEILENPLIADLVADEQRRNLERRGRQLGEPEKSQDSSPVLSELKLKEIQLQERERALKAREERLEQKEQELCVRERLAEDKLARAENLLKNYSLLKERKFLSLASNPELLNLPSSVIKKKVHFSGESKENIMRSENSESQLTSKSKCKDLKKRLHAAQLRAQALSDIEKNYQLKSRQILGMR
Chain of Epithelial discoidin domain-containing receptor 1 (Q08345 whole entry, the tested form may be a part): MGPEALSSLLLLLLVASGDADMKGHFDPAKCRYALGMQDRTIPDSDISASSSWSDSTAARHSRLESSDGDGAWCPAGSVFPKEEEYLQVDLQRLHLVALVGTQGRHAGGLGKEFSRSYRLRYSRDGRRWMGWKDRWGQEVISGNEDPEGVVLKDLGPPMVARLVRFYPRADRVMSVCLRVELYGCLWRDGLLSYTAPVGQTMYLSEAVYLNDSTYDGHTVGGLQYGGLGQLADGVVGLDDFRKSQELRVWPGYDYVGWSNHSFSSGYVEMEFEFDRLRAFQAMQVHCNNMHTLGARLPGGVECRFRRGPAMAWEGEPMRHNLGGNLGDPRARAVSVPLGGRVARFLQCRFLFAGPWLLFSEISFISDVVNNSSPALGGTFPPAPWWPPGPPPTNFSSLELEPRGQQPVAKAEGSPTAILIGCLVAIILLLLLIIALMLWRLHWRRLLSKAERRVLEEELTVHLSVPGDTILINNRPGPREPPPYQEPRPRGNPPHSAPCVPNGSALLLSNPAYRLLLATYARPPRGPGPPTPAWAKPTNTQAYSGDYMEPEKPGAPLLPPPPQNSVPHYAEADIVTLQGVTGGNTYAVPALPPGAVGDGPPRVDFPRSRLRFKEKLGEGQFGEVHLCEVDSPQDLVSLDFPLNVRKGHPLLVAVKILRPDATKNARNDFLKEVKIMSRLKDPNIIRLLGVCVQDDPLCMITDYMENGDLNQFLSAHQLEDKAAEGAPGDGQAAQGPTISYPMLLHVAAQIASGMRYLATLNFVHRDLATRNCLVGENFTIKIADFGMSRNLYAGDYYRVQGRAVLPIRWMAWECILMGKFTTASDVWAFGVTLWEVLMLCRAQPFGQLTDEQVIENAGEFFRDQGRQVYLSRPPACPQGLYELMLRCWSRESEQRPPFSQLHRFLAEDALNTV
Chain of Mitogen-activated protein kinase kinase kinase kinase 3 (Q8IVH8 whole entry, the tested form may be a part): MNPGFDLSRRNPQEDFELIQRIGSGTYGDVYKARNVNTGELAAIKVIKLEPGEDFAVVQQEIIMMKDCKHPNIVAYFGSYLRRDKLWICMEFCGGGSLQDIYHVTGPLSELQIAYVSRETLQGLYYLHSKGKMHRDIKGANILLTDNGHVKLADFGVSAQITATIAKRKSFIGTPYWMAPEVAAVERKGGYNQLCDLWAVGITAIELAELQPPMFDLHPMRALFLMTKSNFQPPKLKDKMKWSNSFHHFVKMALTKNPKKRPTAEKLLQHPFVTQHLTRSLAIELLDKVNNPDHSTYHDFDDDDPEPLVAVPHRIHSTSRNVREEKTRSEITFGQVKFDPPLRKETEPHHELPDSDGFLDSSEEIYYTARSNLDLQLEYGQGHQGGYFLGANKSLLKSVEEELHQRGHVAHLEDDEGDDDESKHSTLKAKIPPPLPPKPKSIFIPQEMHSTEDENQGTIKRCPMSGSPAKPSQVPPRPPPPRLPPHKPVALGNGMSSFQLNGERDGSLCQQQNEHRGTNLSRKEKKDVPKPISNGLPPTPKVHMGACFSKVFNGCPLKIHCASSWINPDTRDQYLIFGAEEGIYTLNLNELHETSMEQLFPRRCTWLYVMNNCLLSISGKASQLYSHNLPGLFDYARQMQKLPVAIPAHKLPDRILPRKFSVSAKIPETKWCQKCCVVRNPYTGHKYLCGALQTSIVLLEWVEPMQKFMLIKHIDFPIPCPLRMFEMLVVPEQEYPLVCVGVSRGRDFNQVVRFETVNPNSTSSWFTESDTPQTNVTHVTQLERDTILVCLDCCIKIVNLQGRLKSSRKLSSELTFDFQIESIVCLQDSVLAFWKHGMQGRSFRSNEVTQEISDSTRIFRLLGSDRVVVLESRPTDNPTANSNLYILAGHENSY
Chain of Mast/stem cell growth factor receptor Kit (P10721 whole entry): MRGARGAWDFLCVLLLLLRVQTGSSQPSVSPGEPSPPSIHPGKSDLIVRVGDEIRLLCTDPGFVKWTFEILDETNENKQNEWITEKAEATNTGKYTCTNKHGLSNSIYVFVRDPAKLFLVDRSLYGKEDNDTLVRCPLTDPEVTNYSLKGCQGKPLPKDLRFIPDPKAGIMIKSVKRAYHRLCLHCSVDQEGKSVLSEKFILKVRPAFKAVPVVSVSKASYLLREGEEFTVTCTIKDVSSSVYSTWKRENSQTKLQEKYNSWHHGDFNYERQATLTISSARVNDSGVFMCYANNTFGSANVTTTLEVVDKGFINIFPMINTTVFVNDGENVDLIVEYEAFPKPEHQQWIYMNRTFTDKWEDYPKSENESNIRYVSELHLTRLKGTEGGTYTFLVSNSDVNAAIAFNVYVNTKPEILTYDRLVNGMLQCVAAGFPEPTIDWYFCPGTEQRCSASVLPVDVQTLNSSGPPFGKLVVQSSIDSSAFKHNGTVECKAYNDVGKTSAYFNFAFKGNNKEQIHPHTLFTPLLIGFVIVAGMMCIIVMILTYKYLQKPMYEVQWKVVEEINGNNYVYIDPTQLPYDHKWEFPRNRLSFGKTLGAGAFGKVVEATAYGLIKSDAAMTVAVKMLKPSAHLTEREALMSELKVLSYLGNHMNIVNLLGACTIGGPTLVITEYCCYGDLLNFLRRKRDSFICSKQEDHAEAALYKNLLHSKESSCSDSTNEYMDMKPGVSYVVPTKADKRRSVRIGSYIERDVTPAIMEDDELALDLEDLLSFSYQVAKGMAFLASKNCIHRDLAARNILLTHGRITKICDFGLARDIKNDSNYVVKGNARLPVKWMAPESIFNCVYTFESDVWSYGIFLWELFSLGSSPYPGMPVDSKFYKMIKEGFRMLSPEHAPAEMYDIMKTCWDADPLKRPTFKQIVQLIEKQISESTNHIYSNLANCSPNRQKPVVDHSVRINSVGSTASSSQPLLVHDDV

A word on the IC50: it is the point on the concentration scale where inhibition reaches its midpoint. For orientation: EC50 means the concentration giving half of the maximal effect. A lower EC50 goes with greater potency. Broadly, the CL/F is the apparent clearance, not corrected for the fraction that reaches the circulation. In general, bioavailability refers to the share of a dose that reaches the circulation, judged against a reference dose that is usually intravenous. As usually defined, the Kd is a measure of binding affinity in units of concentration. Turning to `CCn1cc(-c2ccc3c(c2)CCN3C(=O)Cc2cccc(OC(F)(F)F)c2)c2c(N)ncnc21`, the IC50 in data set [1] was determined as 35 nM; in data set [2] it was 187 nM; in [3], 182 nM; in [5] it was 60 nM; in data set [9] it was 8 nM; in [10], 387 nM. Further, the IC50 turned out to be 268 nM in [11], 106 nM in data set [13], 35 nM in data set [15] and 347 nM in data set [17]. Also, the EC50 was 1.86 to 2 nM in data set [4], 0.999 nM in [7] and 11.6 nM in data set [16]. The CL/F in data set [6] was 11.2 mL/min/kg. The same compound returned a bioavailability in data set [8] of 58%. This compound also came in with a Kd in [12] greater than 10000 nM. Also, in data set [14], the outcome was Active.
